Active and inactive are the calls of the source. No cut-off for these calls is given here.
Columns and labels:
[1] = target: T1, Epidermal growth factor receptor (Homo sapiens, UniProt P00533); assay: Inhibition of recombinant EGFR (unknown origin) using poly (Glu4, Tyr) as substrate assessed as inhibition at 10 uM after 60 mins by ADP-glo kinase assay
[2] = target: T1, Epidermal growth factor receptor; assay: Inhibition of recombinant EGFR (unknown origin) using poly (Glu4, Tyr) as substrate after 60 mins by ADP-glo kinase assay
Method in brief: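 ADP-Glo luminescent assay. Each reaction held 30 ng recombinant EGFR, 5 µM ATP and 0.2 µg/µl poly(Glu4,Tyr) in tyrosine kinase buffer with a compound dilution; 60 min at ambient temperature. Stopped with ADP-Glo reagent (40 min), then kinase detection reagent, luminescence read after 30 min. Blank (no enzyme) subtracted; activity expressed as % of the 0 µM reaction. Dilutions run in duplicate.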

[3] = target: T1, Epidermal growth factor receptor; assay: Inhibition of recombinant EGFR (unknown origin) using poly (Glu4, Tyr) as substrate assessed as inhibition at 30 uM after 60 mins by ADP-glo kinase assay
[4] = target: T1, Epidermal growth factor receptor; assay: Inhibition of recombinant EGFR (unknown origin) using poly (Glu4, Tyr) as substrate assessed as inhibition at 100 uM after 60 mins by ADP-glo kinase assay
[5] = target: T1, Epidermal growth factor receptor; assay: Inhibition of recombinant EGFR (unknown origin) using poly (Glu4, Tyr) as substrate assessed as inhibition at 1 uM after 60 mins by ADP-glo kinase assay
MCF7 [6] = assay: Antiproliferative activity against human MCF7 cells at 50 uM after 48 hrs by SRB assay; format: functional; settings: MCF7, 48 h, read-out: GI
MCF7 [7] = assay: Antiproliferative activity against human MCF7 cells at 1 uM after 48 hrs by SRB assay; format: functional; settings: MCF7, 48 h, read-out: GI
Method in brief: (§1)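 Cells kept in RPMI-1640 with 2 mM glutamine, 10% FBS, penicillin/streptomycin, 37°C, 5% CO2. Seeded and grown 24 h, then test material in complete medium added and incubated 48 h. Fixed with cold TCA 1 h at 4°C, stained with 0.4% SRB in 1% acetic acid for 30 min, dye dissolved in 10 mM Tris pH 10.4, OD read at 540 nm.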

HCT-116 [8] = assay: Antiproliferative activity against human HCT116 cells at 20 uM after 48 hrs by SRB assay; format: functional; settings: HCT-116, 48 h, read-out: GI
Method in brief: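 Cells kept in RPMI-1640 with 2mM glutamine, 10% FBS, streptomycin and penicillin at 37°C, 5% CO2. Seeded cells grown 24 h, then exposed to compound in complete medium for 48 h. Fixed with cold TCA 1 h at 4°C, stained with 0.4% SRB 30 min, bound dye dissolved in 10mM Tris pH 10.4, OD read at 540 nm. Blank-subtracted percent growth inhibition taken against untreated cells as 100%.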

HCT-116 [9] = assay: Antiproliferative activity against human HCT116 cells at 50 uM after 48 hrs by SRB assay; format: functional; settings: HCT-116, 48 h, read-out: GI
A549 [10] = assay: Antiproliferative activity against human A549 cells at 1 uM after 48 hrs by SRB assay; format: functional; settings: A549, 48 h, read-out: GI
Method in brief: as §1

A549 [11] = assay: Antiproliferative activity against human A549 cells at 50 uM after 48 hrs by SRB assay; format: functional; settings: A549, 48 h, read-out: GI
PC-3 [12] = assay: Antiproliferative activity against human PC3 cells at 50 uM after 48 hrs by SRB assay; format: functional; settings: PC-3, 48 h, read-out: GI
MCF7 [13] = assay: Induction of apoptotic bodies formation in human MCF7 cells at 50 nM after 24 hrs by DAPI staining based immunofluorescence microscopy; format: functional, cell-based
PC-3 [14] = assay: Antiproliferative activity against human PC3 cells at 1 uM after 48 hrs by SRB assay; format: functional; settings: PC-3, 48 h, read-out: GI
Method in brief: as §1

T1 sequence (P00533 whole entry): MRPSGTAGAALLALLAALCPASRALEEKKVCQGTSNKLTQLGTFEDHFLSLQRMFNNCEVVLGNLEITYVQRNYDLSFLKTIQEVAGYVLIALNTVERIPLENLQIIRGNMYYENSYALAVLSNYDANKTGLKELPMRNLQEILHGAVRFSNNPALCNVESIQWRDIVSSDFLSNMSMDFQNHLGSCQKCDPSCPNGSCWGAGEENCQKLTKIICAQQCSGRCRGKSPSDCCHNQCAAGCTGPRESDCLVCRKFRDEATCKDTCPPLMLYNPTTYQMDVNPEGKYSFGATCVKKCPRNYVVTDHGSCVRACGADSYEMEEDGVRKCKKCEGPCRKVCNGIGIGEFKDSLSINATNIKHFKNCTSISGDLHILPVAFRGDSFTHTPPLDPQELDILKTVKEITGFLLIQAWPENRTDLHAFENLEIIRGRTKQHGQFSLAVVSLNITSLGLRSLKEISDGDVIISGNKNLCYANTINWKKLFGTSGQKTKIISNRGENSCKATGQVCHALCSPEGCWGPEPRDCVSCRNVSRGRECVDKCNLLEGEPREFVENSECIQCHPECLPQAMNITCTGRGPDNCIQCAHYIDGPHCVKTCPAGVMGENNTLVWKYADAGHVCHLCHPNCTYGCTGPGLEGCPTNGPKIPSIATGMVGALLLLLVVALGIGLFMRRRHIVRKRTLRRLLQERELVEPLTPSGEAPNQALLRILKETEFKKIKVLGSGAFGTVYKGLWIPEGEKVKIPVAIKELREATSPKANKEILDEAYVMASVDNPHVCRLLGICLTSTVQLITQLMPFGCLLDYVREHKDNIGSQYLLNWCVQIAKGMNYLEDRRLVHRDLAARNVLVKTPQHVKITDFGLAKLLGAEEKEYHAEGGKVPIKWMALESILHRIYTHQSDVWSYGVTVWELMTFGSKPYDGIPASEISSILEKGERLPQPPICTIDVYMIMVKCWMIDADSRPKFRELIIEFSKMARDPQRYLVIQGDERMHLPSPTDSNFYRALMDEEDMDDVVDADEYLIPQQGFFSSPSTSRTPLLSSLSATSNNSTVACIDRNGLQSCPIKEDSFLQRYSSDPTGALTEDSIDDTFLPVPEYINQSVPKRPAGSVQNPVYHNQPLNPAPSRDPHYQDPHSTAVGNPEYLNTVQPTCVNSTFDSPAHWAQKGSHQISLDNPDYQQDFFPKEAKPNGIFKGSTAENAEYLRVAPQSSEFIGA

CCCCOC(=O)c1c(-c2ccccc2)nn2ccccc12
inhibition [1]: 37%
IC50 [2]: 23.7 µM
inhibition [3]: 51%
inhibition [4]: 72%
inhibition [5]: 16%

COc1cccc2c1C(=O)c1c(O)c3c(c(O)c1C2=O)C[C@@](O)(C(=O)CO)C[C@@H]3O[C@H]1C[C@H](N)[C@H](O)[C@H](C)O1 [DOXORUBICIN]
inhibition of growth at 50 µM (MCF7 [6]): 62%
inhibition of growth at 1 µM (MCF7 [7]): 62%

O=c1[nH]cc(F)c(=O)[nH]1 [FLUOROURACIL]
inhibition of growth at 20 µM (HCT-116 [8]): 58%
inhibition of growth at 50 µM (HCT-116 [9]): 58%

CC(=O)O[C@H]1C(=O)[C@@]2(C)[C@H]([C@H](OC(=O)c3ccccc3)[C@]3(O)C[C@H](OC(=O)[C@H](O)[C@@H](NC(=O)c4ccccc4)c4ccccc4)C(C)=C1C3(C)C)[C@]1(OC(C)=O)CO[C@@H]1C[C@@H]2O [PACLITAXEL]
inhibition of growth at 1 µM (A549 [10]): 78%
inhibition of growth at 50 µM (A549 [11]): 78%
inhibition of growth at 50 µM (PC-3 [12]): 72%
Activity (MCF7 [13]): Active
inhibition of growth at 1 µM (PC-3 [14]): 72%

— ChEMBL document CHEMBL4002564, “Design, synthesis and cytotoxicity studies of novel pyrazolo[1, 5-a]pyridine derivatives” (Eur J Med Chem, 2017)
